According to ChEMBL document CHEMBL1147924, “One pot synthesis of pyrimidine and bispyrimidine derivatives and their evaluation for anti-inflammatory and analgesic activities” (2007):

Legend:
Type in all cases: functional
Mus musculus [1] = assay: Analgesic activity against phenylquinone-induced in Swiss mouse assessed as effect on writhings at 50 mg/kg, po after 20 mins
Summary of the method: (§1)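 Female Swiss mice (15–20 g) screened the day before by intraperitoneal 0.2 cm³ of 0.02% aqueous phenylquinone, with writhes counted over 20 min. Mice with more than 10 writhes were used next day in groups of five. They were given the oral dose (25, 50 or 100 mg/kg) 15 min before the phenylquinone challenge, and writhing was recorded.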

Rattus norvegicus [2] = assay: Antiinflammatory activity against carrageenan-induced paw oedema in Albino rat at 50 mg/kg, po after 3 hrs
Summary of the method: (§2)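 Oral dosing. Paw volume was read by plethysmometer immediately after and 3 h after the irritant injection, and the volume difference was taken as oedema. Percent inhibition of oedema was calculated for treated groups against the control group, with a standard-drug group included.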

Rattus norvegicus [3] = assay: Antiinflammatory activity against carrageenan-induced paw oedema in Albino rat at 100 mg/kg, po after 3 hrs; summary of the method: as §2
Mus musculus [4] = assay: Analgesic activity against phenylquinone-induced in Swiss mouse assessed as effect on writhings at 100 mg/kg, po after 20 mins; summary of the method: as §1
Mus musculus [5] = assay: Analgesic activity against phenylquinone-induced in Swiss mouse assessed as effect on writhings at 75 mg/kg, po after 20 mins
Mus musculus [6] = assay: Analgesic activity against phenylquinone-induced in Swiss mouse assessed as effect on writhings at 25 mg/kg, po after 20 mins; summary of the method: as §1

Row | Compound | Activity (Mus musculus [1]) [%] | Activity (Rattus norvegicus [2]) [%] | Activity (Rattus norvegicus [3]) [%] | Activity (Mus musculus [4]) [%] | Activity (Mus musculus [5]) [%] | Activity (Mus musculus [6]) [%]
1 | CC1(C)CC(C)(O)N(Cc2ccco2)C(=S)N1 (stereo not given) | 15 | 10.3 | – | – | – | –
2 | CC1(C)CC(C)(O)N(CCCN2CCCC2=O)C(=S)N1 (stereo not given) | – | – | 40.3 | 34 | – | –
3 | CC1=CC(C)(C)NC(=S)N1c1ccccc1C#N | 0 | – | 0 | 25 | – | –
4 | CC1=CC(C)(C)NC(=S)N1CCCC1OCC2(CO1)COC(CCCN1C(=S)NC(C)(C)C=C1C)OC2 (stereo not given) | 25 | – | 31.8 | 75 | – | –
5 | CC1CC(O)N(CCCN2CCN(CCCN3C(=S)NC(C)CC3O)CC2)C(=S)N1 (stereo not given) | 40 | 38.6 | – | – | – | –
6 | CC1CC(O)N(CCCC2OCC3(CO2)COC(CCCN2C(=S)NC(C)CC2O)OC3)C(=S)N1 (stereo not given) | – | – | 0 | 0 | – | –
7 | CC1=CC(C)(C)NC(=S)N1Cc1ccco1 | 8.5 | 15.1 | – | – | – | –
8 | CC1(C)CC(C)(O)N(CCc2c[nH]cn2)C(=S)N1 (stereo not given) | 25 | – | 65 | 100 | 50 | 12.5
9 | CC1(C)CC(C)(O)N(CCCn2ccnc2)C(=S)N1 (stereo not given) | 25 | – | 35 | 50 | – | –
10 | CC1=CC(C)(C)NC(=S)N1c1n[nH]c(N2C(=S)NC(C)(C)C=C2C)n1 | – | – | 0 | 0 | – | –
11 | CC1CC(O)N(CCCN2CCCC2=O)C(=S)N1 (stereo not given) | 50 | 36.3 | – | – | – | –
12 | CC1=CC(C)(C)NC(=S)N1CCCn1ccnc1 | 40 | 32.5 | – | – | – | –
13 | CC1(C)CC(C)(O)N(CCCN2CCN(CCCN3C(=S)NC(C)(C)CC3(C)O)CC2)C(=S)N1 (stereo not given) | 10 | 31.6 | – | – | – | –
14 | CC(C)Cc1ccc(C(C)C(=O)O)cc1 (stereo not given) [IBUPROFEN] | 50 | – | 66.8 | 75 | – | –
